Experimental data taken from ChEMBL document CHEMBL5715960, “Epigenetic Co-Deregulation of EZH2/TET1 is a Senescence-Countering, Actionable Vulnerability in Triple-Negative Breast Cancer” (Theranostics, 2019).
The source made the active and inactive calls. The calls are words filed in the database; no cut-off is given here.

Columns and labels:
MDA-MB-436 [1] = assay: Effect on human MDA-MB-436 cells assessed as apoptotic phenotype by measuring increase in PUMA expression level at 2 uM in presence of adriamycin by immunoblot analysis; assay type: functional, cell-based
Procedure, shortened: (§1)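 Immunoblot of cell lysates after 0.05 µg/ml adriamycin alone, with 2 µM GSK343, or DMSO. α-Tubulin and total H3 used as loading controls.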

MCF7 [2] = assay: Effect on human MCF7 cells assessed as increase in TET1 level at 2 uM in presence of adriamycin by immunoblot analysis; assay type: functional, cell-based
Procedure, shortened: (§2)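 Immunoblot of MDA-MB-231 and MCF7 lysates after 0.005 µg/ml adriamycin with or without 2 µM GSK343, or DMSO. α-Tubulin and total H3 used as loading controls.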

BT-474 [3] = assay: Antiproliferative activity against human BT-474 cells assessed as increase in global H3K9me3 expression level by immunoblot analysis; assay type: toxicity, cell-based
Procedure, shortened: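 Cells exposed to GSK343 at 2 µM (standard level unless stated otherwise), lysed and immunoblotted; α-tubulin and total H3 as loading controls.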

MDA-MB-436 [4] = assay: Effect on human MDA-MB-436 cells assessed as apoptotic phenotype by measuring increase in BIM expression level at 2 uM in presence of adriamycin by immunoblot analysis; assay type: functional, cell-based; procedure, shortened: as §1
MDA-MB-231 [5] = assay: Effect on human MDA-MB-231 cells assessed as apoptotic phenotype by measuring increase in p53 expression level at 2 uM in presence of adriamycin by immunoblot analysis; assay type: functional, cell-based; procedure, shortened: as §1
MDA-MB-436 [6] = assay: Downregulation of EZH2 transcription in human MDA-MB-436 cells at 2 uM for 2 days by immunoblot analysis; assay type: functional, cell-based; settings: time 2.0 day
MCF7 [7] = assay: Induction of cell cycle arrest in human MCF7 cells assessed as accumulation of cells at S phase measured at 2 uM by BrdU/PI staining based flow cytometric analysis (reference value: 27.7%); assay type: functional
MDA-MB-436 [8] = assay: In vivo activation of p53 expression in Crl:NU-Foxn1-nu/nu mouse xenografted with human MDA-MB-436 cells at 5 mg/kg, ip in presence of adriamycin treated for 21 days; assay type: functional, organism-based; settings: time 21.0 day
MDA-MB-436 [9] = assay: Downregulation of E2F1 in human MDA-MB-436 cells at 2 uM for 2 days by immunoblot analysis; assay type: functional, cell-based; settings: time 2.0 day
BT-474 [10] = assay: Cytotoxicity against human BT-474 cells at 0.5 to 2 uM for 2 days by Guava viacount assay; assay type: toxicity, cell-based; settings: bt-474, 48 h, dose 0.5-2 µM, time 2 day
Procedure, shortened: (§3)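 Cells plated at 2 × 10^4 (24-well) or 1 × 10^5 (12-well), exposed to a range of GSK343 concentrations for 2 days against DMSO solvent control; cell number and viability read by Guava ViaCount flow cytometry, relative to DMSO. Triplicate; mean ± SD.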

SK-BR-3 = assay: Cytotoxicity against human SK-BR-3 cells assessed as increase in cell death at 10 uM for 2 days by Guava viacount assay; assay type: toxicity, cell-based; settings: sk-br-3, 48 h, time 2 day; procedure, shortened: as §3
MDA-MB-231 [11] = assay: Effect on human MDA-MB-231 cells assessed as increase in TET1 level at 2 uM in presence of adriamycin by immunoblot analysis; assay type: functional, cell-based; procedure, shortened: as §2
MDA-MB-231 [12] = assay: Induction of apoptosis in human MDA-MB-231 cells assessed as decrease in accumulation of cells at S phase in presence of adriamycin by BrdU/PI-based cell cycle analysis; assay type: functional
Procedure, shortened: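 Cell cycle by BrdU/PI staining and flow cytometry, giving G1, S and G2 fractions. Cells received 0.005 µg/ml adriamycin with or without 2 µM GSK343, or DMSO. Mean ± SD.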

MDA-MB-436 [13] = assay: […] in human MDA-MB-436 cells xenografted in Crl:NU-Foxn1-nu/nu mouse […] administered at 5 mg/kg, ip in presence of adriamycin treated for 21 days by SA-beta-gal staining analysis; assay type: functional, organism-based; settings: time 21.0 day
Procedure, shortened: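 SA-β-gal staining of xenograft tumors. Twice-weekly intraperitoneal GSK343 5 mg/kg, adriamycin 1 mg/kg, the combination, or DMSO, started at a tumor volume of about 50 mm3 and continued for 21 days.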

MDA-MB-436 [14] = assay: Effect on human MDA-MB-436 cells expressing shTET1 assessed as reduction in cyclinA by immunoblot analysis; assay type: functional, cell-based
MDA-MB-436 [15] = assay: Antiproliferative activity in human MDA-MB-436 cells expressing shTET1 assessed as increase in SA-beta-gal positive cells by SA-beta-gal staining analysis (reference value: 8.2+/-2.4%); assay type: functional
MDA-MB-436 [16] = assay: Upregulation of TP53 gene in human MDA-MB-436 cells at 2 uM by qRT-PCR analysis; assay type: functional, cell-based
Procedure, shortened: (§4)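 Relative transcript levels measured by qRT-PCR in cells treated with 2 µM inhibitor, normalised to DMSO-treated control cells. Triplicate experiments unless stated otherwise; mean ± SD reported; unpaired two-tailed Student's t-test at p < 0.05.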

MDA-MB-436 [17] = assay: Upregulation of CDKN1A gene in human MDA-MB-436 cells at 2 uM by qRT-PCR analysis; assay type: functional, cell-based; procedure, shortened: as §4
MDA-MB-231 [18] = assay: Downregulation of E2F1 in human MDA-MB-231 cells at 2 uM for 2 days by immunoblot analysis; assay type: functional, cell-based; settings: time 2.0 day
MDA-MB-231 [19] = assay: Antitumor activity against human MDA-MB-231 cells xenografted in Crl:NU-Foxn1-nu/nu mouse assessed as reduction in tumor administered at 5 mg/kg, ip in presence of adriamycin treated for 21 days; assay type: functional, organism-based; settings: time 21.0 day
MDA-MB-231 [20] = assay: In vivo activation of p53 expression in Crl:NU-Foxn1-nu/nu mouse xenografted with human MDA-MB-231 cells at 5 mg/kg, ip in presence of adriamycin treated for 21 days; assay type: functional, organism-based; settings: time 21.0 day
MDA-MB-231 [21] = assay: Effect on human MDA-MB-231 cells expressing shTET1 assessed as increase in p21 cascade by immunoblot analysis; assay type: functional, cell-based
BT-474 [22] = assay: Cytotoxicity against human BT-474 cells assessed as increase in cell death at 10 uM for 2 days by Guava viacount assay; assay type: toxicity, cell-based; settings: bt-474, 48 h, time 2 day; procedure, shortened: as §3
MDA-MB-436 [23] = assay: Downregulation of EZH2 protein expression in human MDA-MB-436 cells at 2 uM for 2 days by immunoblot analysis; assay type: functional, cell-based; settings: time 2.0 day
MDA-MB-436 [24] = assay: Antiproliferative activity in human MDA-MB-436 cells assessed as increase in SA-beta-gal positive cells at 2 uM for 5 days by SA-beta-gal staining analysis; assay type: functional, cell-based; settings: time 5.0 day
Procedure, shortened: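 GSK343 2 µM or DMSO for 5 days, then chromogenic SA-β-gal staining and counting of positive cells. Triplicate; mean ± SD.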

MDA-MB-231 [25] = assay: Effect on human MDA-MB-231 cells expressing shTET1 assessed as increase in H3K9me3 cascade by immunoblot analysis; assay type: functional, cell-based
MDA-MB-231 [26] = assay: Upregulation of TET1 in human MDA-MB-231 cells at 2 uM for 2 days by immunoblot analysis; assay type: functional, cell-based; settings: time 2.0 day
MCF7 [27] = assay: Upregulation of CDKN1A gene in human MCF7 cells at 2 uM by qRT-PCR analysis; assay type: functional, cell-based; procedure, shortened: as §4
MDA-MB-231 [28] = assay: Upregulation of TP53 gene in human MDA-MB-231 cells at 2 uM by qRT-PCR analysis; assay type: functional, cell-based; procedure, shortened: as §4

With `CCCc1cc(C)[nH]c(=O)c1CNC(=O)c1cc(-c2ccnc(N3CCN(C)CC3)c2)cc2c1cnn2C(C)C` the Activity (MDA-MB-436 [1]) was “Active”, the Activity (MCF7 [2]) was “inactive” and the Activity (BT-474 [3]) was “Non-Toxic”. The Activity (MDA-MB-436 [4]) was “Active”, the Activity (MDA-MB-231 [5]) was “Active” and the Activity (MDA-MB-436 [6]) was “Active”. For the same molecule, the Activity (MCF7 [7]) was 22.8%, the Activity (MDA-MB-436 [8]) was “Active” and the Activity (MDA-MB-436 [9]) was “Active”. For the same molecule, the Activity (BT-474 [10]) was “Non-Toxic”, the Activity (SK-BR-3) was “Non-Toxic” and the Activity (MDA-MB-231 [11]) was “Active”. For the same molecule, the Activity (MDA-MB-231 [12]) was “Active”, the Activity (MDA-MB-436 [13]) was “Active” and the Activity (MDA-MB-436 [14]) was “inactive”. For the same molecule, the Activity (MDA-MB-436 [15]) was 20.3%, the Activity (MDA-MB-436 [16]) was “Active” and the Activity (MDA-MB-436 [17]) was “Active”. For the same molecule, the Activity (MDA-MB-231 [18]) was “Active”, the Activity (MDA-MB-231 [19]) was “Active” and the Activity (MDA-MB-231 [20]) was “Active”. For the same molecule, the Activity (MDA-MB-231 [21]) was “inactive”, the Activity (BT-474 [22]) was “Non-Toxic” and the Activity (MDA-MB-436 [23]) was “Active”. For the same molecule, the Activity (MDA-MB-436 [24]) was “Active”, the Activity (MDA-MB-231 [25]) was “inactive” and the Activity (MDA-MB-231 [26]) was “Active”. For the same molecule, the Activity (MCF7 [27]) was “inactive” and the Activity (MDA-MB-231 [28]) was “Active”.
